Converted amounts (≈) assume the structure as drawn. The source made the active and inactive calls. No cut-off for these calls is given here.
Assays:
[1] = test system: Mycobacterium tuberculosis; assay: Antimycobacterial activity against XDR clinical isolate Mycobacterium tuberculosis 9449/2007 assessed as inhibition of mycobacterial growth measured after 14 to 21 days of incubation by Sulas semisynthetic medium based assay; assay type: functional; conditions: time 14-21 day
Outline: (§1)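 Clinical MDR/XDR M. tuberculosis isolates were tested by the Sula's semisynthetic medium micromethod. Compounds in DMSO at 1000 to 0.5 μmol/L, in twofold-type steps. Incubation at 37 °C, read at 14 and 21 days. MIC99 is the lowest concentration inhibiting >99% of growth. Drug resistance or susceptibility of each isolate is to amikacin, clofazimine, gentamicin, ofloxacin, streptomycin and the others listed.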

[2] = test system: Mycobacterium tuberculosis; assay: Antitubercular activity against Mycobacterium tuberculosis CNCTC My 331/88 (H37Rv) assessed as inhibition of bacterial growth measured after 21 days of incubation by Sulas semisynthetic medium based assay; assay type: functional; conditions: 504 h, time 21 day
Outline: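 Micromethod MIC in Sula's semisynthetic medium. MIC is the lowest concentration inhibiting >99% of the mycobacterial population. Isoniazid was the standard drug.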

[3] = test system: Mycobacterium tuberculosis; assay: Antimycobacterial activity against XDR clinical isolate Mycobacterium tuberculosis 234/2005 assessed as inhibition of mycobacterial growth measured after 14 to 21 days of incubation by Sulas semisynthetic medium based assay; assay type: functional; conditions: time 14-21 day; outline: as §1
[4] = test system: Mycobacterium tuberculosis; assay: Antimycobacterial activity against MDR clinical isolate Mycobacterium tuberculosis 9449/2007 assessed as inhibition of mycobacterial growth measured after 14 to 21 days of incubation by Sulas semisynthetic medium based assay; assay type: functional; conditions: time 14-21 day; outline: as §1
[5] = test system: Staphylococcus epidermidis; assay: Antibacterial activity against Staphylococcus epidermidis C1936 assessed as inhibition of bacterial growth incubated for 24 to 48 hrs by microdilution broth method; assay type: functional, organism-based; conditions: time 24-48 hrs
Outline: (§2)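 Clinical isolates kept at –70 °C and subcultured twice on Mueller-Hinton agar, using the second subculture. Broth microdilution in Mueller-Hinton broth at pH 7.4 with two-fold serial compound dilutions and DMSO ≤1% final. Inoculum was 10 μL of a 1.5 × 10⁸ CFU/mL suspension. Incubated at 36 °C ± 1 °C and read at 24 h and 48 h. MIC taken as 95% growth inhibition.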

[6] = Intrinsic clearance in human liver microsomes at 3 uM incubated for 5 to 45 min in presence of NADPH by LC-MS analysis; assay type: ADME, Microsome; conditions: time 5-45 min, read-out: CLH
[7] = Half life in human liver microsomes at 3 uM incubated for 5 to 45 min in presence of NADPH by LC-MS analysis; assay type: ADME, Microsome; conditions: time 5-45 min
Staphylococcus aureus [8] = assay: Antibacterial activity against Staphylococcus aureus C1947 assessed as inhibition of bacterial growth incubated for 24 to 48 hrs by microdilution broth method; assay type: functional, organism-based; conditions: time 24-48 hrs; outline: as §2
[9] = test system: Mycobacterium tuberculosis; assay: Antimycobacterial activity against MDR clinical isolate Mycobacterium tuberculosis 7357/1998 assessed as inhibition of mycobacterial growth measured after 14 to 21 days of incubation by Sulas semisynthetic medium based assay; assay type: functional; conditions: time 14-21 day; outline: as §1
Mycobacterium kansasii = assay: Antitubercular activity against Mycobacterium kansasii CNCTC My 235/80 assessed as inhibition of bacterial growth measured after 21 days of incubation by Sulas semisynthetic medium based assay; assay type: functional; conditions: CNCTC My 235/80, 504 h, time 21 day
Outline: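 Micromethod in Sula's semisynthetic medium. MIC is the lowest concentration inhibiting >99% of the mycobacterial population. Isoniazid was the standard.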

Klebsiella pneumoniae [10] = assay: Antibacterial activity against ESBL negative Klebsiella pneumoniae C1950 assessed as inhibition of bacterial growth incubated for 24 to 48 hrs by microdilution broth method; assay type: functional, organism-based; conditions: time 24-48 hrs; outline: as §2
[11] = test system: Mycobacterium tuberculosis; assay: Antimycobacterial activity against XDR clinical isolate Mycobacterium tuberculosis PRAHA 1 assessed as inhibition of mycobacterial growth measured after 14 to 21 days of incubation by Sulas semisynthetic medium based assay; assay type: functional; conditions: time 14-21 day; outline: as §1
[12] = test system: Mycobacterium tuberculosis; assay: Antimycobacterial activity against MDR clinical isolate Mycobacterium tuberculosis PRAHA 1 assessed as inhibition of mycobacterial growth measured after 14 to 21 days of incubation by Sulas semisynthetic medium based assay; assay type: functional; conditions: time 14-21 day; outline: as §1
[13] = test system: Mycobacterium tuberculosis; assay: Antimycobacterial activity against MDR clinical isolate Mycobacterium tuberculosis 8666/2010 assessed as inhibition of mycobacterial growth measured after 14 to 21 days of incubation by Sulas semisynthetic medium based assay; assay type: functional; conditions: time 14-21 day; outline: as §1
Enterococcus faecium [14] = assay: Antibacterial activity against vancomycin-resistant Enterococcus faecium assessed as inhibition of bacterial growth incubated for 24 to 48 hrs by microdilution broth method; assay type: functional, organism-based; conditions: time 24-48 hrs
Outline: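 Clinical isolates, stored at −70 °C, were passaged twice on Mueller-Hinton agar. Broth microdilution in Mueller-Hinton broth, pH 7.4, with twofold serial dilutions. DMSO was at most 1% final. Inoculum 1.5 × 10⁸ CFU/mL suspension. MIC is 95% growth inhibition, read after 24 and 48 h at 36 °C.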

[15] = test system: Mycobacterium tuberculosis; assay: Antimycobacterial activity against MDR clinical isolate Mycobacterium tuberculosis PRAHA 131 assessed as inhibition of mycobacterial growth measured after 14 to 21 days of incubation by Sulas semisynthetic medium based assay; assay type: functional; conditions: time 14-21 day; outline: as §1
Klebsiella pneumoniae [16] = assay: Antibacterial activity against ESBL positive Klebsiella pneumoniae C1914 assessed as inhibition of bacterial growth incubated for 24 to 48 hrs by microdilution broth method; assay type: functional, organism-based; conditions: time 24-48 hrs; outline: as §2
Escherichia coli [17] = assay: Antibacterial activity against Escherichia coli A1235 assessed as inhibition of bacterial growth incubated for 24 to 48 hrs by microdilution broth method; assay type: functional, organism-based; conditions: time 24-48 hrs; outline: as §2
[18] = test system: Mycobacterium tuberculosis; assay: Antimycobacterial activity against XDR clinical isolate Mycobacterium tuberculosis PRAHA 131 assessed as inhibition of mycobacterial growth measured after 14 to 21 days of incubation by Sulas semisynthetic medium based assay; assay type: functional; conditions: time 14-21 day; outline: as §1
H9c2 = assay: Cytotoxicity against rat H9c2 cells assessed as cell viability incubated for 72 hrs by MTT spectrophotometric analysis; assay type: functional, cell-based; conditions: H9c2, 72 h
Outline: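 HepG2 or rat H9c2 cells in DMEM with FBS, seeded at 10,000 cells/well. Treated 24 h later for 72 h, with 0.1% DMSO vehicle and 1% Triton X-100 as controls. MTT added (3 mg/mL solution) for 2 h at 37 °C, then cells lysed in isopropanol/0.1 M HCl/5% Triton X-100. Read at 570 nm minus 690 nm. Viability expressed as % of vehicle; IC50 derived where reached. At least four independent experiments.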

Staphylococcus aureus [19] = assay: Antibacterial activity against methicilin-resistant Staphylococcus aureus C1923 assessed as inhibition of bacterial growth at 125 uM incubated for 24 to 48 hrs by microdilution broth method; assay type: functional, organism-based; conditions: time 24-48 hrs
Staphylococcus aureus [20] = assay: Antibacterial activity against Staphylococcus aureus C1947 assessed as inhibition of bacterial growth at 125 uM incubated for 24 to 48 hrs by microdilution broth method; assay type: functional, organism-based; conditions: time 24-48 hrs
Enterococcus faecium [21] = assay: Antibacterial activity against vancomycin-resistant Enterococcus faecium assessed as inhibition of bacterial growth at 125 uM incubated for 24 to 48 hrs by microdilution broth method; assay type: functional, organism-based; conditions: time 24-48 hrs
Escherichia coli [22] = assay: Antibacterial activity against Escherichia coli A1235 assessed as inhibition of bacterial growth at 125 uM incubated for 24 to 48 hrs by microdilution broth method; assay type: functional, organism-based; conditions: time 24-48 hrs
[23] = test system: Staphylococcus epidermidis; assay: Antibacterial activity against Staphylococcus epidermidis C1936 assessed as inhibition of bacterial growth at 125 uM incubated for 24 to 48 hrs by microdilution broth method; assay type: functional, organism-based; conditions: time 24-48 hrs
Pseudomonas aeruginosa = assay: Antibacterial activity against multidrug-resistant Pseudomonas aeruginosa A1245 assessed as inhibition of bacterial growth at 125 uM incubated for 24 to 48 hrs by microdilution broth method; assay type: functional, organism-based; conditions: time 24-48 hrs
Klebsiella pneumoniae [24] = assay: Antibacterial activity against ESBL negative Klebsiella pneumoniae C1950 assessed as inhibition of bacterial growth at 125 uM incubated for 24 to 48 hrs by microdilution broth method; assay type: functional, organism-based; conditions: time 24-48 hrs

| Compound | MIC99 [1] [µM] | MIC99 [2] [µM] | MIC99 [3] [µM] | MIC99 [4] [µM] | Activity [5] | microsomal CLint at 3 µM [6] [µL/min/mg] | half-life at 3 µM [7] [h] | Activity (Staphylococcus aureus [8]) | MIC99 [9] [µM] | MIC99 (Mycobacterium kansasii) [µM] | Activity (Klebsiella pneumoniae [10]) | MIC99 [11] [µM] | MIC99 [12] [µM] | MIC99 [13] [µM] | Activity (Enterococcus faecium [14]) | MIC99 [15] [µM] | Activity (Klebsiella pneumoniae [16]) | Activity (Escherichia coli [17]) | MIC99 [18] [µM] | IC50 (H9c2) [µM] | further results |
| --- | --- | --- | --- | --- | --- | --- | --- | --- | --- | --- | --- | --- | --- | --- | --- | --- | --- | --- | --- | --- | --- |
| c1ccc2cc(Cn3cnc4nc(N5CCOCC5)nc(NC5CCC5)c43)ccc2c1 | 8 (≈ 3.32 µg/mL) | 4 (≈ 1.66 µg/mL) | 8 (≈ 3.32 µg/mL) | 4 (≈ 1.66 µg/mL) | Active | 36.6 | 0.632 | Active | 4 (≈ 1.66 µg/mL) | 8 (≈ 3.32 µg/mL) | inactive | 4 (≈ 1.66 µg/mL) | 4 (≈ 1.66 µg/mL) | 4 (≈ 1.66 µg/mL) | Active | 4 (≈ 1.66 µg/mL) | inactive | inactive | 8 (≈ 3.32 µg/mL) | – | – |
| c1ccc(CNc2nc(N3CCOCC3)nc3ncn(Cc4ccc5ccccc5c4)c23)cc1 | 4 (≈ 1.8 µg/mL) | 4 (≈ 1.8 µg/mL) | 4 (≈ 1.8 µg/mL) | 4 (≈ 1.8 µg/mL) | inactive | 72.1 | 0.322 | inactive | 2 (≈ 0.901 µg/mL) | 8 (≈ 3.6 µg/mL) | inactive | 4 (≈ 1.8 µg/mL) | 4 (≈ 1.8 µg/mL) | 4 (≈ 1.8 µg/mL) | inactive | 4 (≈ 1.8 µg/mL) | inactive | inactive | 4 (≈ 1.8 µg/mL) | – | – |
| O=c1[nH]c(N2CCOCC2)nc2ncn(Cc3ccc4ccccc4c3)c12 | 64 (≈ 23.1 µg/mL) | 4 (≈ 1.45 µg/mL) | 32 (≈ 11.6 µg/mL) | 32 (≈ 11.6 µg/mL) | inactive | 12.6 | 1.83 | inactive | 32 (≈ 11.6 µg/mL) | 125 (≈ 45.2 µg/mL) | inactive | 64 (≈ 23.1 µg/mL) | 32 (≈ 11.6 µg/mL) | 32 (≈ 11.6 µg/mL) | inactive | 32 (≈ 11.6 µg/mL) | inactive | inactive | 32 (≈ 11.6 µg/mL) | > 50 | – |
| Nc1nc(N2CCOCC2)nc2ncn(Cc3ccc4ccccc4c3)c12 | 4 (≈ 1.44 µg/mL) | 2 (≈ 0.721 µg/mL) | – | 2 (≈ 0.721 µg/mL) | inactive | 16.8 | 1.38 | inactive | – | 16 (≈ 5.77 µg/mL) | inactive | – | – | 2 (≈ 0.721 µg/mL) | inactive | 2 (≈ 0.721 µg/mL) | inactive | inactive | 4 (≈ 1.44 µg/mL) | > 50 | Activity (Staphylococcus aureus [19]): inactive; Activity (Staphylococcus aureus [20]): inactive; Activity (Enterococcus faecium [21]): inactive; Activity (Escherichia coli [22]): inactive; Activity [23]: inactive; Activity (Pseudomonas aeruginosa): inactive; Activity (Klebsiella pneumoniae [24]): inactive |

From ChEMBL document CHEMBL5620421, “2,6-Disubstituted 7-(naphthalen-2-ylmethyl)-7H-purines as a new class of potent antitubercular agents inhibiting DprE1” (Eur J Med Chem, 2023)
